A word on the EC90: it is the concentration at which the effect reaches the 90% level. Usually clearance stands for a measure of how efficiently the substance is removed, as volume per time. Low values mean inefficient removal, high ones efficient removal. By half-life is commonly meant how long it takes for the measured level to halve. A low value points to fast loss. As a reminder, the AUC(0-inf) is the area under the concentration-time curve extrapolated to infinity. Higher therefore signals high exposure. Broadly, the Cmax is the highest concentration seen after dosing. The term bioavailability denotes the share of a dose that reaches the circulation, judged against a reference dose that is usually intravenous. Read a low bioavailability as poor availability. For orientation: AUC means the area under the concentration-time curve, a measure of exposure. Low values mean low exposure, high ones high exposure.

The nature of data set [1]: Antiviral activity against Influenza A virus (A/Puerto Rico/8/34(H1N1)) infected in MDCK cells assessed as decrease in negative strand HA RNA levels after 20 hrs by bDNA hybridization method. Format: functional, Influenza A virus (A/Puerto Rico/8/1934(H1N1)). The method, boiled down: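 Viral RNA in infected cells quantified by branched DNA assay. EC90 is the test-compound concentration giving viral RNA levels equal to 10% of control wells.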

For data set [2], the target named is T1, aldehyde oxidase (Homo sapiens, UniProt Q06278).
T1 sequence (Q06278 whole entry): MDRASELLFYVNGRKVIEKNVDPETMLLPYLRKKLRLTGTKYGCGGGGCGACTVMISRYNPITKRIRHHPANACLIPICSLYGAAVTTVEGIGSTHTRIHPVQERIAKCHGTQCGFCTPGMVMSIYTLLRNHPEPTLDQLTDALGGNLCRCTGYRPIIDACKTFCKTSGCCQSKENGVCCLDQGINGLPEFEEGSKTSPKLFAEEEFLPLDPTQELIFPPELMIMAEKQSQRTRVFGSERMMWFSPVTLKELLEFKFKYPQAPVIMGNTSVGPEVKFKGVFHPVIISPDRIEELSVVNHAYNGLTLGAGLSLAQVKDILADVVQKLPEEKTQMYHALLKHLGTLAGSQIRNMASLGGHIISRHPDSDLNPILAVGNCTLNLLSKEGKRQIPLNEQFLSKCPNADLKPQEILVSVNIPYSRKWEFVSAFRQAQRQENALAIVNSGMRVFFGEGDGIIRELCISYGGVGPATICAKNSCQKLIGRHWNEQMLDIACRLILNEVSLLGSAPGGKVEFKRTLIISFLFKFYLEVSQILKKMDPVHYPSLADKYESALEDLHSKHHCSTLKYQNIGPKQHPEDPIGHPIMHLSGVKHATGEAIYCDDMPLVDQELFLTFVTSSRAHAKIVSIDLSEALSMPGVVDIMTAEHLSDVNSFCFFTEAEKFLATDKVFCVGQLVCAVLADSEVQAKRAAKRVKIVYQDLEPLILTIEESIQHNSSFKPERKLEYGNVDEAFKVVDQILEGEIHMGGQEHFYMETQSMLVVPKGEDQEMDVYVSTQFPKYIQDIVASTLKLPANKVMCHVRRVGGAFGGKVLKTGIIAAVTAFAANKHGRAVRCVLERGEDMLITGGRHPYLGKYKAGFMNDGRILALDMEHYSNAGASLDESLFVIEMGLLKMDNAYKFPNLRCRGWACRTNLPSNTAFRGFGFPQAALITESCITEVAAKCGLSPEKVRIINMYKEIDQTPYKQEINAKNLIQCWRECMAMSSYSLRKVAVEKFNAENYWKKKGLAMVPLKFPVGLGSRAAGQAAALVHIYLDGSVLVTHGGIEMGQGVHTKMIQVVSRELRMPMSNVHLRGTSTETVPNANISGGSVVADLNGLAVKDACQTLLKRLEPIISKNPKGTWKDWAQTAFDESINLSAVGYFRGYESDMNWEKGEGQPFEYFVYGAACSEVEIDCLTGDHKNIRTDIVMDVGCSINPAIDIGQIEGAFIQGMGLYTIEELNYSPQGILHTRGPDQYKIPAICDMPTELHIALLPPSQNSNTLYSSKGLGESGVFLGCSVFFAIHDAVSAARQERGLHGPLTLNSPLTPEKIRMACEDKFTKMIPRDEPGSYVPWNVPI
The experiment in a line: Drug metabolism in human liver cytosol assessed as aldehyde oxidase-mediated metabolism by measuring amount of parent compound remaining measured over 4 hrs in absence of aldehyde oxidase inhibitor raloxifene by MS/MS analysis. Format: ADME. Conditions: read-out: Stability. The method, boiled down:
(§1)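 Test compounds were incubated in triplicate at 1 µM in human liver cytosol (1 mg/mL protein) at 37 °C for 4 hours, with or without the aldehyde oxidase inhibitor raloxifene.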

For data set [3], the target named is T1, aldehyde oxidase. The experiment in a line: Drug metabolism in human liver cytosol assessed as aldehyde oxidase-mediated metabolism by measuring amount of parent compound remaining measured over 4 hrs in presence of aldehyde oxidase inhibitor raloxifene by MS/MS analysis. Type of data set: ADME. Conditions: read-out: Stability. The method, boiled down: as §1

Data set [4] in a line: Clearance in rat at 1 mg/kg, iv. Format: ADME, organism-based. As to conditions: in vivo.
A short description of data set [5]: Half life in rat at 1 mg/kg, iv. Format: ADME, organism-based. Conditions: in vivo.
The nature of data set [6]: Volume of distribution in steady state in rat at 1 mg/kg, iv. Type of data set: ADME, organism-based. Conditions: in vivo, read-out: Vdss.
The nature of data set [7]: AUC (0 to infinity) in rat at 3 mg/kg, po. Type of data set: ADME, organism-based. Set-up: dose 3 mg/kg, time infinity, route oral. Conditions: in vivo.
A short description of data set [8]: Cmax in rat at 3 mg/kg, po. As to conditions: in vivo. Set-up: dose 3 mg/kg, route oral. Format: ADME, organism-based.
Data set [9] in a line: Oral bioavailability in rat at 3 mg/kg. Type of data set: ADME, organism-based. Conditions: in vivo.
A short description of data set [10]: AUC in mouse at 30 mg/kg, po. Type of data set: ADME, organism-based. As to conditions: in vivo.
Data set [11] can be described thus: Cmax in mouse at 30 mg/kg, po. Format: ADME, organism-based. As to conditions: in vivo. The arrangement: dose 30 mg/kg, route oral.

Take `O=C(N[C@@H]1CCC[C@H](Nc2nc(-c3c(/C=N/O)[nH]c4ncc(F)cc34)ncc2F)C1)N1CCCC1`: the EC90 in [1] (Influenza A virus, MDCK, 20 h) worked out at 0.091 µM.

Turning to `O=C(N[C@@H]1CCC[C@H](Nc2nc(-c3n[nH]c4ncc(F)cc34)ncc2F)C1)N1CC[C@@H](F)C1`, the EC90 in data set [1] (Influenza A virus, MDCK, 20 h) was 0.001 µM. Also, the remaining at 4 h at aldehyde oxidase [2] was found to be 0.6%; at aldehyde oxidase [3], 98%.

For `O=C(O)c1[nH]c2ncc(F)cc2c1-c1ncc(F)c(N[C@H]2CCC[C@@H](NC(=O)N3CCCC3)C2)n1`, in data set [1] (Influenza A virus, MDCK, 20 h), the concentration for an effect of 90% (EC90) came to 2.2 µM.

`O=C(N[C@@H]1CCC[C@H](Nc2nc(-c3c(CO)[nH]c4ncc(F)cc34)ncc2F)C1)N1CCCC1`: the EC90 in data set [1] (Influenza A virus, MDCK, 20 h) turned out to be 0.028 µM. The results for the remaining at 4 h at aldehyde oxidase [2] and at aldehyde oxidase [3] were 100% and 96%, respectively. Moreover, the clearance in [4] was 6.2 mL/min/kg. Also, in [5], the half-life is 2.3 h. Further, in data set [6], the Vd worked out at 0.6 L/kg. This molecule displayed an AUC(0-inf) in [7] of 9700 ng·h/mL. The results for the Cmax in [8] and in data set [11] were 2800 ng/mL and 37700 ng/mL, respectively. The bioavailability in data set [9] was 100%. Also, the exposure (AUC) in data set [10] came out at 101000 ng·h/mL.

Consider `Cn1cnc(C(=O)N[C@@H]2CCC[C@H](Nc3nc(-c4n[nH]c5ncc(F)cc45)ncc3F)C2)c1`, for which the EC90 in data set [1] (Influenza A virus, MDCK, 20 h) worked out at 0.015 µM. Besides, the remaining at 4 h at aldehyde oxidase [2] was 40%; at aldehyde oxidase [3], 103%.

`CC(O)c1[nH]c2ncc(F)cc2c1-c1ncc(F)c(N[C@H]2CCC[C@@H](NC(=O)N3CCCC3)C2)n1` (stereo in doubt; 21b): in data set [1], the 90% effect concentration (EC90) is 0.46 µM. The remaining at 4 h at aldehyde oxidase [2] and on aldehyde oxidase [3] was 99% throughout.

`Cc1[nH]c2ncc(F)cc2c1-c1ncc(F)c(N[C@H]2CCC[C@@H](NC(=O)N3CCCC3)C2)n1`: in data set [1] (Influenza A virus, MDCK, 20 h), the EC90 was found to be 0.28 µM. Further, the remaining at 4 h on aldehyde oxidase [2] and on aldehyde oxidase [3] was 103% in each case.

On to `CC(O)c1[nH]c2ncc(F)cc2c1-c1ncc(F)c(N[C@H]2CCC[C@@H](NC(=O)N3CCCC3)C2)n1` (stereo in doubt; 21a), for which the 90% effect concentration (EC90) in data set [1] amounted to 0.027 µM.

As to `O=C(N[C@@H]1CCC[C@H](Nc2nc(-c3c[nH]c4ncc(F)cc34)ncc2F)C1)N1CCCC1`, the 90% effect concentration (EC90) in data set [1] (Influenza A virus, MDCK, 20 h) turned out to be 0.001 µM. Further, the remaining at 4 h was determined as 4% on aldehyde oxidase [2] and 99% on aldehyde oxidase [3]. The molecule also returned a clearance in [4] of 1.2 mL/min/kg. The molecule further gave a half-life in data set [5] of 3.2 h. Moreover, the Vd in data set [6] was found to be 0.3 L/kg. This molecule registered a total exposure AUC(0-inf) in data set [7] of 30300 ng·h/mL. Moreover, the Cmax in [8] amounted to 2600 ng/mL; in data set [11] it was 61100 ng/mL. The molecule further returned a bioavailability in data set [9] of 82%. The exposure (AUC) in [10] stood at 336000 ng·h/mL.

For the molecule `O=C(N[C@@H]1CCC[C@H](Nc2nc(-c3n[nH]c4ncc(F)cc34)ncc2F)C1)c1ccsc1`, in data set [1] (Influenza A virus, MDCK, 20 h), the EC90 came out at 0.001 µM. In addition, the figures for the remaining at 4 h on aldehyde oxidase [2] and on aldehyde oxidase [3] were 0% and 107%, respectively.

Turning to `O=C(O)[C@H]1C2CCC(CC2)[C@@H]1Nc1nc(-c2n[nH]c3ncc(F)cc23)ncc1F`, the concentration for an effect of 90% (EC90) in [1] (Influenza A virus, MDCK, 20 h) is 0.003 µM.

Regarding `O=C(N[C@@H]1CCC[C@H](Nc2nc(-c3c(CO)[nH]c4ncc(F)cc34)ncc2F)C1)N1CC[C@@H](F)C1`, in data set [1] (Influenza A virus, MDCK, 20 h), the 90% effect concentration (EC90) amounted to 0.01 µM. In addition, the figures for the remaining at 4 h on aldehyde oxidase [2] and on aldehyde oxidase [3] were 105% and 114%, respectively.

`O=C(N[C@@H]1CCC[C@H](Nc2nc(-c3c[nH]c4ncc(F)cc34)ncc2F)C1)N1CCOCC1`: the remaining at 4 h came to 7% on aldehyde oxidase [2] and 103% at aldehyde oxidase [3].

With `O=C(N[C@@H]1CCC[C@H](Nc2nc(-c3n[nH]c4ncc(F)cc34)ncc2F)C1)N1CCCC1`, the EC90 in data set [1] (Influenza A virus, MDCK, 20 h) stood at 0.002 µM. In addition, the remaining at 4 h on aldehyde oxidase [2] turned out to be 1%; on aldehyde oxidase [3] it was 101%. The clearance in [4] amounted to 7.7 mL/min/kg. For the same molecule, in data set [5], the half-life is 1.5 h. The Vd in data set [6] is 0.4 L/kg. The molecule further registered an AUC(0-inf) in [7] of 1200 ng·h/mL. In addition, the peak concentration (Cmax) was found to be 200 ng/mL in [8] and 32100 ng/mL in data set [11]. The same molecule displayed a bioavailability in data set [9] of 15.3%. In addition, the AUC in data set [10] was 44500 ng·h/mL.

As to `O=C(N[C@@H]1CCC[C@H](Nc2nc(-c3c(C4CC4)[nH]c4ncc(F)cc34)ncc2F)C1)N1CCCC1`, in data set [1] (Influenza A virus, MDCK, 20 h), the EC90 is more than 3.3 µM.

Regarding `O=C(N[C@@H]1CCC[C@H](Nc2nc(-c3n[nH]c4ncc(F)cc34)ncc2F)C1)N1CCOCC1`, the EC90 in data set [1] (Influenza A virus, MDCK, 20 h) was 0.014 µM.
